From ChEMBL document CHEMBL2150936, “Anticancer activity of small amphipathic β²,²-amino acid derivatives” (Eur J Med Chem, 2012) come the findings set out here.

As usually defined, the EC50 is the concentration at which the effect is half-maximal. A word on the IC50: it is the concentration at which inhibition is half-maximal. A low value points to higher potency.

Assay [1] deals with Ramos. As to the kind of experiment: Selectivity index, ratio of EC50 for human RBC to IC50 for human Ramos cells. In kind it is functional. The method, boiled down: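 Ramos IC50 came from a 4 h MTT assay: cells at 4 × 10^5 cells/ml in serum-free RPMI-1640, compounds added at once, 37 °C, 2 h MTT, read at 590 nm. RBC EC50 came from hemoglobin release at 405 nm: 1% v/v washed human erythrocytes in PBS, 1 h at 37 °C, Triton X-100 reference. SI = RBC EC50 / Ramos IC50.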

In another assay the test system is MRC5. In words: Cytotoxicity against human MRC5 cells after 4 hrs by MTT assay. In kind it is cell-based. As to conditions: MRC5, 4 h. The method, boiled down: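 MRC-5 embryonic lung fibroblast monolayers in MEM with 10% FBS were seeded at 1 × 10^5 cells/ml, grown overnight, then medium was replaced with compound solution. Exposure was 4 h at 37 °C, 5% CO2, then MTT for 2 h. Formazan was dissolved in acidic isopropanol (0.04 N HCl) and absorbance read at 590 nm. Background-corrected viability was taken relative to medium-only control, with Triton X-100 as positive control.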
On the technique in general: Formazan colour is commonly taken as a measure of viable cells.

In assay [2] the test system is Ramos. As to the kind of experiment: Selectivity index, ratio of EC50 for human MRC5 cells to IC50 for human Ramos cells. In kind it is functional. In a few lines: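 Ramos cells were seeded at 4 × 10^5 cells/ml in serum-free RPMI-1640, and compounds in RPMI-1640 were added at once. MRC-5 fibroblasts were seeded at 1 × 10^5 cells/ml in MEM with 10% FBS, grown overnight, and the medium was then replaced with compound. Both were incubated 4 h at 37 °C, 5% CO2, then given MTT for 2 h. Formazan was dissolved in acidic isopropanol and read at 590 nm. Survival was expressed relative to the untreated medium control. SI = MRC-5 EC50 / Ramos IC50.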

Assay [3] has as its system Ramos. As to the kind of experiment: Cytotoxicity against human Ramos cells after 4 hrs by MTT assay. It is filed as functional, cell-based. The method, boiled down:
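Ramos Burkitt's lymphoma cells, kept in suspension in RPMI 1640 with 10% FBS, were seeded at 4 × 10^5 cells/ml in serum-free RPMI 1640. Compounds in RPMI-1640 were added immediately, then 4 h at 37 °C, 5% CO2. MTT was added for a further 2 h, formazan dissolved in acidic isopropanol (0.04 N HCl), and A590 read. Survival was calculated against untreated medium control; 1% Triton X-100 served as positive control.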

A short description of assay [4]: Hemolytic activity in human RBC assessed as hemoglobin release. It is filed as ADME, cell-based, Erythrocyte. In a few lines: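 Heparinized human blood was washed three times in PBS pre-warmed to 37 °C to remove plasma. Compounds were dissolved in PBS and mixed with the RBCs to a final 1% v/v erythrocytes. Samples were incubated for 1 h at 37 °C with agitation, then centrifuged. Hemoglobin release was read at 405 nm, relative to 0.1% v/v Triton X-100 (positive control) and PBS (negative control).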

The mark [5] stands for this setting: Homo sapiens, Erythrocyte, read-out: EC50.

With `NCCNC(=O)C(CN)(Cc1ccc(C(F)(F)F)cc1)Cc1ccc(C(F)(F)F)cc1`, the entries for the “Selectivity Index” value with Ramos [1] and in the assay on Ramos [2] were 60 and 2.5, respectively. Moreover, in the assay with MRC5, the EC50 is 17.8 µM. The same molecule yielded an IC50 in the assay on Ramos [3] of 7.1 µM.
For `CN(C)CCNC(=O)C(CN)(Cc1ccc(C(C)(C)C)cc1)Cc1ccc(C(C)(C)C)cc1`, the “Selectivity Index” value in the assay on Ramos [1] is 9.8; with Ramos [2], 1.8. This molecule displayed an EC50 in the assay on MRC5 of 49 µM. Moreover, half-maximal inhibition with Ramos [3] (IC50) required 28 µM.
Consider `CN1CCN(C(=O)C(CN)(Cc2ccc(C(F)(F)F)cc2)Cc2ccc(C(F)(F)F)cc2)CC1`, for which the entries for the “Selectivity Index” value in the assay on Ramos [1] and in the assay with Ramos [2] were 19.6 and 6.7, respectively. Besides, the EC50 stood at 182 µM in the assay on MRC5 and 526 µM in assay [4] (setting [5]). Besides, in the assay with Ramos [3], the IC50 stood at 27 µM.
On to `CN(C)CCNC(=O)C(CN)(Cc1ccc(C(F)(F)F)cc1)Cc1ccc(C(F)(F)F)cc1`, for which the “Selectivity Index” value is listed as 41 with Ramos [1] and 4.1 with Ramos [2]. The midpoint of the response in the assay with MRC5, the EC50, lay at 47 µM. Besides, it took 11.4 µM to reach half-maximal inhibition with Ramos [3] (IC50).
As for `CN(C)CCN1CCN(C(=O)C(CN)(Cc2ccc(C(C)(C)C)cc2)Cc2ccc(C(C)(C)C)cc2)CC1`, the “Selectivity Index” value in the assay on Ramos [1] turned out to be 65; in the assay on Ramos [2] it was 2.3. For the same molecule, the EC50 with MRC5 was 12 µM; in assay [4] (setting [5]) it was 337 µM. In the assay with Ramos [3], the IC50 is 5.2 µM.
On to `CN(C)CCN1CCN(C(=O)C(CN)(Cc2ccc(C(F)(F)F)cc2)Cc2ccc(C(F)(F)F)cc2)CC1`, for which the “Selectivity Index” value is 58 with Ramos [1] and 3.6 with Ramos [2]. The EC50 was determined as 69 µM in the assay on MRC5 and 1120 µM in assay [4] (setting [5]). In the assay on Ramos [3], this molecule registered an IC50 of 19 µM.
For `NCCCNC(=O)C(CN)(Cc1ccc2ccccc2c1)Cc1ccc2ccccc2c1`, in that order: 104, 1.5, 6.6 µM, 447 µM and 4.3 µM.
`CC(C)(C)c1ccc(CC(CN)(Cc2ccc(C(C)(C)C)cc2)C(=O)NCCN)cc1`: the “Selectivity Index” value was determined as 1.7 in the assay on Ramos [1] and 0.6 in the assay on Ramos [2]. Moreover, the EC50 with MRC5 was found to be 6.1 µM; in assay [4] (setting [5]) it was 18 µM. This molecule gave an IC50 in the assay on Ramos [3] of 10.6 µM.
As for `N=C(N)NCCCNC(=O)C(CNC(=N)N)(Cc1ccc2ccccc2c1)Cc1ccc2ccccc2c1`, the EC50 with MRC5 is 760 µM; in assay [4] (erythrocyte), “ND(Insoluble)”. In addition, the “Selectivity Index” value in the assay on Ramos [2] came out at 9.6. Also, 79 µM corresponded to half-maximal inhibition with Ramos [3] (IC50).
For `CN(C)CCOC(=O)C(CN)(Cc1ccc(C(C)(C)C)cc1)Cc1ccc(C(C)(C)C)cc1`, the “Selectivity Index” value in the assay with Ramos [1] is 1.7; with Ramos [2], 2.9. In addition, the values for the EC50 (with MRC5; in assay [4] (setting [5])) were 90 µM and 52 µM, respectively. This molecule returned an IC50 in the assay with Ramos [3] of 31 µM.
Take `CC(C)(C)c1ccc(CC(CN)(Cc2ccc(C(C)(C)C)cc2)C(=O)N[C@@H](CCCNC(=N)N)C(N)=O)cc1`: the results for the “Selectivity Index” value with Ramos [1] and with Ramos [2] were over 4.8 and 1.2, respectively. The EC50 in the assay with MRC5 is 158 µM; in assay [4] (setting [5]) it was over 654 µM. For the same molecule, half-maximal inhibition in the assay on Ramos [3] (IC50) was put at 136 µM.
`CN(C)CCOC(=O)C(CN)(Cc1ccc2ccccc2c1)Cc1ccc2ccccc2c1`: the “Selectivity Index” value in the assay with Ramos [1] is listed as 148; in the assay with Ramos [2], 4.1. Also, the values for the EC50 (in the assay on MRC5; in assay [4] (setting [5])) were 12.7 µM and 458 µM, respectively. In the assay with Ramos [3], this molecule displayed a 50% inhibitory concentration (IC50) of 3.1 µM.
Consider `N=C(N)NCCC[C@H](NC(=O)C(CN)(Cc1ccc(C(F)(F)F)cc1)Cc1ccc(C(F)(F)F)cc1)C(N)=O`, for which the figures for the EC50 (with MRC5; in assay [4] (setting [5])) were over 634 µM and 990 µM, respectively. The same molecule had an IC50 in the assay with Ramos [3] of over 254 µM.
For the molecule `CN1CCN(C(=O)C(CN)(Cc2ccc3ccccc3c2)Cc2ccc3ccccc3c2)CC1`, the “Selectivity Index” value in the assay on Ramos [1] is recorded as 22; in the assay with Ramos [2], 2.9. The same molecule displayed an EC50 in the assay on MRC5 of 41 µM. For the same molecule, it took 14 µM to reach half-maximal inhibition in the assay with Ramos [3] (IC50).
Regarding `CN1CCN(C(=O)C(CN)(Cc2ccc(C(C)(C)C)cc2)Cc2ccc(C(C)(C)C)cc2)CC1`, the “Selectivity Index” value is listed as 57 with Ramos [1] and 2.7 with Ramos [2]. For the same molecule, the EC50 with MRC5 was 16.6 µM; in assay [4] (setting [5]), 349 µM. In the assay with Ramos [3], the IC50 worked out at 6.1 µM.
For `CN(C)CCN1CCN(C(=O)C(CN)(Cc2ccc3ccccc3c2)Cc2ccc3ccccc3c2)CC1`, the “Selectivity Index” value is 57 in the assay with Ramos [1] and 2.6 in the assay on Ramos [2]. In addition, the EC50 stood at 18.5 µM with MRC5 and 409 µM in assay [4] (setting [5]). This molecule gave an IC50 in the assay on Ramos [3] of 7.2 µM.
Turning to `NCCCNC(=O)C(CN)(Cc1ccc(C(F)(F)F)cc1)Cc1ccc(C(F)(F)F)cc1`, the results for the “Selectivity Index” value in the assay on Ramos [1] and in the assay with Ramos [2] were 72 and 2.8, respectively. Moreover, the EC50 with MRC5 stood at 30 µM; in assay [4] (setting [5]), 790 µM. For the same molecule, in the assay with Ramos [3], it took 11 µM to reach half-maximal inhibition (IC50).
Turning to `N=C(N)NCCCNC(=O)C(CNC(=N)N)(Cc1ccc(C(F)(F)F)cc1)Cc1ccc(C(F)(F)F)cc1`, the EC50 was 171 µM in the assay with MRC5 and “ND(Insoluble)” in assay [4] (erythrocyte). Besides, the “Selectivity Index” value in the assay on Ramos [2] is recorded as 2.2. The molecule also gave a concentration for half-maximal inhibition (IC50) with Ramos [3] of 78 µM.
With `CC(C)(C)c1ccc(CC(CNC(=N)N)(Cc2ccc(C(C)(C)C)cc2)C(=O)NCCCNC(=N)N)cc1`, the results for the EC50 (in the assay on MRC5; in assay [4] (erythrocyte)) were 64 µM and “ND(Insoluble)”, respectively. Also, the “Selectivity Index” value in the assay with Ramos [2] stood at 1. In the assay on Ramos [3], this molecule came in with an IC50 of 63 µM.
Turning to `CN(C)CCNC(=O)C(CN)(Cc1ccc2ccccc2c1)Cc1ccc2ccccc2c1`, the “Selectivity Index” value in the assay with Ramos [1] turned out to be 33; in the assay with Ramos [2], 0.7. Moreover, the EC50 with MRC5 was determined as 4.9 µM; in assay [4] (setting [5]), 217 µM. For the same molecule, the half-maximal inhibitory concentration (IC50) in the assay on Ramos [3] was 6.6 µM.
For `CC(C)(C)c1ccc(CC(CN)(Cc2ccc(C(C)(C)C)cc2)C(=O)NCCCN)cc1`, in that order: 17.6, 2.4, 35 µM, 254 µM and 14.4 µM.
With `N=C(N)NCCC[C@H](NC(=O)C(CN)(Cc1ccc2ccccc2c1)Cc1ccc2ccccc2c1)C(N)=O`, the “Selectivity Index” value in the assay with Ramos [1] is on record as 4; in the assay on Ramos [2], 5.2. The EC50 in the assay on MRC5 turned out to be 552 µM; in assay [4] (setting [5]) it was 425 µM. Further, in the assay with Ramos [3], the IC50 amounted to 107 µM.
On to `CN(C)CCOC(=O)C(CN)(Cc1ccc(C(F)(F)F)cc1)Cc1ccc(C(F)(F)F)cc1`, for which the “Selectivity Index” value is on record as 190 with Ramos [1] and 3.6 in the assay on Ramos [2]. Moreover, the EC50 turned out to be 8.2 µM in the assay with MRC5 and 437 µM in assay [4] (setting [5]). Moreover, in the assay on Ramos [3], the IC50 amounted to 2.3 µM.
